Reference: article PMC2883079 (European Journal of Immunology, 2009)
Several values for one entry are separate records, joined by “and”; a condition that tells them apart may be missing. Identical values can stand only once. Like-named read-outs stand apart in the source and are kept apart here. No end group written: not given here.

B1: CCL19: chemokine, positive control for mDC migration (protein, UniProt Q99731 22-98, looked up)
C-C motif chemokine 19: GTNDAEDCCLSVTQKPIPGYIVRNFHYLLIKDGCRVPAVVFTTLRGRQLCAPPDQPWVERIIQRLQRTSAKMKRRSS

Key:
[1] = system: HEK293 cells expressing human CCR6; experiment: Chemotaxis assay, HEK293 cells expressing human CCR6; format: cell-based; details: HEK293 cells overexpressing human CCR6, 5 h
In short: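 48-well chemotaxis chamber, 5 h. Cells at 5×10^5 per mL in RPMI 1640 with 1% BSA, which also served as diluent and no-peptide control. CCL20 positive control. Migrated cells counted in three random ×400 fields per well, triplicate wells, as mean per field. MI = count at optimal concentration / control count. One-tailed Student's t-test. Representative of at least three experiments.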

[2] = system: immature DC (iDC), bone marrow-derived, 6 days in GM-CSF; experiment: Chemotaxis assay, iDC cultured in GM-CSF for 6 days; format: cell-based, mouse; details: 1.5 h
mature DC (mDC) = experiment: Chemotaxis assay, LPS-matured DC; format: cell-based, mouse; details: DC matured 24 h with 100 ng/mL E. coli LPS; 1.5 h
In short: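 Mouse tibia/femur marrow at 3.75×10^5 cells/mL with GM-CSF supernatant (5%, 500 U/mL), refed day 3. Day 6 cultures then had LPS for 24 h. Phenotyped by flow for CD11c/MHC II, CD86, CD54, Gr1 and B220. 48-well chamber, 1.5 h, RPMI/1% BSA, cells at 5×10^5 per mL. CCL19 positive control. Three ×400 fields per well, triplicate wells, SD over nine counts, one-tailed t-test.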

human CD4^+ T cells = experiment: Chemotaxis assay, human CD4+ T cells; format: cell-based; details: for optimal concentration for chemotaxis / migratory index (MI): 4 h; for migratory index (MI): at optimal concentration
In short: (§1)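 In 48-well chemotaxis chambers, cells migrated for 4 h. Human CD4+ cells came from Ficoll–Paque mononuclear cells of donor blood or bone marrow, with CCL20 as positive control. Mouse cells were splenic CD4+ from magnetic positive selection, CD4/CD3-stained, with CXCL12a as control. Cells were at 5×10^5/mL in RPMI 1640/1% BSA, the medium also used to dilute peptides. Three ×400 fields were counted per triplicate well. MI = migrated cells at optimal concentration / peptide-free control. One-tailed t-test.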

mouse CD4^+ T cells = experiment: Chemotaxis assay, mouse CD4+ T cells; format: cell-based; details: 4 h
In short: as §1

[3] = cited from earlier work
[4] = system: immature DC (iDC), bone marrow-derived, 7 days in GM-CSF; experiment: Chemotaxis assay, iDC cultured in GM-CSF for 7 days; format: cell-based, mouse
In short: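 Mouse tibia/femur marrow cells were seeded at 3.75×10^5/mL in complete medium with 5% (500 U/mL) GM-CSF supernatant, refed on day 3. Loosely adherent cells were harvested on day 6 or day 7. Migration ran 1.5 h in 48-well chambers, cells at 5×10^5/mL in RPMI 1640/1% BSA, with CCL20 as positive control. Three ×400 fields were counted per triplicate well. MI = migrated cells at optimal peptide / control medium. One-tailed t-test, p<0.05.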

CD4 T cells = experiment: Chemotaxis of CD4 T cells; format: cell-based; details: species of cells not stated
In short: as §1

Antimicrobial activity = format: cell-based; details: data not shown
neutrophils = experiment: Chemotaxis assay, peritoneal neutrophils; format: cell-based, mouse; details: at least 90% pure, positive control at 45 ng/mL
In short: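 Mouse peritoneal neutrophils, identified by morphology and at least 90% pure. Tested in 48-well chemotaxis chambers with N-formylmethionyl leucyl phenylalanine as positive control and RPMI 1640/1% BSA as medium and no-peptide control. Cells at 5×10^5 per mL. Migrated cells counted in three random ×400 fields per well in triplicate wells. Reported as mean per field. One-tailed Student's t-test.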

[5] = d6iDC, p<0.05 vs control medium
[6] = d7iDC, at peak peptide concentration, 1.5 h

Molecule	chemoattraction of CCR6-expressing cells (result in words) [1]	migration of mDC (result in words) (mature DC (mDC))	optimal concentration for chemotaxis (human CD4^+ T cells)	migratory index (MI) (human CD4^+ T cells)	optimal / only significant concentration for chemotaxis (mouse CD4^+ T cells)	further results
CCL20: recognised chemokine ligand for the CCR6 receptor, positive control [reference compound]	can chemoattract these cells	–	–	–	–	–
DPVTCIRNGGICQYRCIGLRHKIGTCGSPFKCCK (also: bicyclic or more (positions not given here)) [Defr1-Y5C]	unable to chemoattract these cells	Neither peptide could induce migration	100 ng/mL	5.5	100 ng/mL	migration of iDC (result in words) [2, 5]: Neither peptide could induce migration; antimicrobial activity (result in words) [3]: poor antimicrobial activity
DPVTYIRNGGIAQYRAIGLRHKIGTAGSPFKCAK (disulfide (positions not given here)) [Defr1-1c^V]	unable to chemoattract these cells	Neither peptide could induce migration	100 ng/mL	5.5	100 ng/mL	migration of iDC (result in words) [2, 5]: Neither peptide could induce migration
DPVTYIRNGGICQYRCIGLRHKIGTCGSPFKCCK (disulfide (positions not given here)) [Defr1]	neither Defr1 nor the six cysteine allele Defb8, can chemoattract these cells	do not show significant migration	10 ng/mL	8 and 9	10 ng/mL	peptide concentration giving peak migration ([2]; d6iDC): 10 ng/mL; peptide concentration giving peak migration ([4]; d7iDC, 1.5 h): 1 ng/mL; migratory index (MI) [4, 6]: ~3.5; migratory index (MI) ([4]; d7iDC, peptide at 0.1 ng/mL, p<0.05): 2.5; activity relative to Defr1 Y5C and Defr1-1c^V (peak concentration) (human CD4^+ T cells): tenfold more active; migratory index (MI) (mouse CD4^+ T cells; at optimal concentration): 2.5; chemoattraction of CD4 T cells (result in words) (CD4 T cells): attracting CD4 T cells; antimicrobial activity (result in words) [3]: potent antimicrobial activity
ELDHCHTNGGYCVRAICPPSARRPGSCFPEKNPCCKYMK (also: bicyclic or more (positions not given here)) [Defb2]	–	do not show significant migration	–	–	–	migration of d7iDC (result in words) ([4]; all concentrations tested, p<0.05 vs control): statistically significant migration; migratory index (MI) [4, 6]: 3.0; chemoattraction of CD4 T cells (result in words) (CD4 T cells): attracting CD4 T cells
EPVSCIRNGGICQYRCIGLRHKIGTCGSPFKCCK (also: bicyclic or more (positions not given here)) [Defb8]	neither Defr1 nor the six cysteine allele Defb8, can chemoattract these cells	–	–	–	–	migration of iDC (result in words) ([2]; iDC, days of culture not stated (Fig. 4A)): can chemoattract iDC; antimicrobial activity (result in words) (Antimicrobial activity): much reduced antimicrobial activity compared with Defr1
N-formylmethionyl leucyl phenyalanine	–	–	–	–	–	migration of neutrophils (result in words) (neutrophils): significant migration
B1	–	statistically significant migration	–	–	–	–
